Active and inactive are the calls of the source. The rule behind the calls is not given here.
How the values were obtained:
[1] = target: cAMP and cAMP-inhibited cGMP 3',5'-cyclic phosphodiesterase 10A (Homo sapiens, UniProt Q9Y233); experiment: Inhibition of human PDE10A2 transfected in AD293 cells by IMAP FP assay; assay type: cell-based
Outline: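 Ki values are the mean of at least two determinations, each from a 10-point dose–response curve.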

Homo sapiens [2] = species on record: Homo sapiens; experiment: Selectivity ratio of Ki for human PDE9A2 to Ki for human PDE10A2
Outline: (§1)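 The ratio is PDEx Ki divided by PDE10A Ki. Each Ki is the mean of at least two determinations, each from a 10-point dose–response curve.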

Homo sapiens [3] = species on record: Homo sapiens; experiment: Selectivity ratio of Ki for human PDE11A4 to Ki for human PDE10A2; outline: as §1
[4] = Plasma concentration in Wistar Hannover rat at 1 mg/kg, ip measured after 3.5 hrs; assay type: ADME, organism-based
Outline: (§2)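 Plasma was sampled 3.5 h after a single ip dose, during the MK-801 hyperlocomotion study. Each value is the mean of two or three measurements.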

[5] = Plasma concentration in Wistar Hannover rat at 3 mg/kg, ip measured after 3.5 hrs; assay type: ADME, organism-based; outline: as §2
[6] = Plasma concentration in Wistar Hannover rat at 5 mg/kg, ip measured after 3.5 hrs; assay type: ADME, organism-based; outline: as §2
Rattus norvegicus = experiment: Suppression of MK-801-induced hyperlocomotion in Wistar Hannover rat at 1 to 5 mg/kg, ip administered 120 mins followed by MK-801 induction measured after 90 mins; assay type: functional, organism-based
Outline: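 Rats received ip doses of 1, 3 or 5 mg/kg and were then challenged with MK-801. Psychostimulant-induced locomotor activity was the read-out.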

Homo sapiens [7] = species on record: Homo sapiens; experiment: Selectivity ratio of Ki for human PDE1A to Ki for human PDE10A2; outline: as §1
[8] = Selectivity ratio of Ki for rhesus monkey PDE2A3 to Ki for human PDE10A2; outline: as §1
Homo sapiens [9] = species on record: Homo sapiens; experiment: Selectivity ratio of Ki for human PDE3A to Ki for human PDE10A2; outline: as §1
Homo sapiens [10] = species on record: Homo sapiens; experiment: Selectivity ratio of Ki for human PDE4A1A to Ki for human PDE10A2; outline: as §1
Homo sapiens [11] = species on record: Homo sapiens; experiment: Selectivity ratio of Ki for human PDE5A1 to Ki for human PDE10A2; outline: as §1
Homo sapiens [12] = species on record: Homo sapiens; experiment: Selectivity ratio of Ki for human PDE7A to Ki for human PDE10A2; outline: as §1
Homo sapiens [13] = species on record: Homo sapiens; experiment: Selectivity ratio of Ki for human PDE8A1 to Ki for human PDE10A2; outline: as §1

Sequence of cAMP and cAMP-inhibited cGMP 3',5'-cyclic phosphodiesterase 10A (Q9Y233 whole entry): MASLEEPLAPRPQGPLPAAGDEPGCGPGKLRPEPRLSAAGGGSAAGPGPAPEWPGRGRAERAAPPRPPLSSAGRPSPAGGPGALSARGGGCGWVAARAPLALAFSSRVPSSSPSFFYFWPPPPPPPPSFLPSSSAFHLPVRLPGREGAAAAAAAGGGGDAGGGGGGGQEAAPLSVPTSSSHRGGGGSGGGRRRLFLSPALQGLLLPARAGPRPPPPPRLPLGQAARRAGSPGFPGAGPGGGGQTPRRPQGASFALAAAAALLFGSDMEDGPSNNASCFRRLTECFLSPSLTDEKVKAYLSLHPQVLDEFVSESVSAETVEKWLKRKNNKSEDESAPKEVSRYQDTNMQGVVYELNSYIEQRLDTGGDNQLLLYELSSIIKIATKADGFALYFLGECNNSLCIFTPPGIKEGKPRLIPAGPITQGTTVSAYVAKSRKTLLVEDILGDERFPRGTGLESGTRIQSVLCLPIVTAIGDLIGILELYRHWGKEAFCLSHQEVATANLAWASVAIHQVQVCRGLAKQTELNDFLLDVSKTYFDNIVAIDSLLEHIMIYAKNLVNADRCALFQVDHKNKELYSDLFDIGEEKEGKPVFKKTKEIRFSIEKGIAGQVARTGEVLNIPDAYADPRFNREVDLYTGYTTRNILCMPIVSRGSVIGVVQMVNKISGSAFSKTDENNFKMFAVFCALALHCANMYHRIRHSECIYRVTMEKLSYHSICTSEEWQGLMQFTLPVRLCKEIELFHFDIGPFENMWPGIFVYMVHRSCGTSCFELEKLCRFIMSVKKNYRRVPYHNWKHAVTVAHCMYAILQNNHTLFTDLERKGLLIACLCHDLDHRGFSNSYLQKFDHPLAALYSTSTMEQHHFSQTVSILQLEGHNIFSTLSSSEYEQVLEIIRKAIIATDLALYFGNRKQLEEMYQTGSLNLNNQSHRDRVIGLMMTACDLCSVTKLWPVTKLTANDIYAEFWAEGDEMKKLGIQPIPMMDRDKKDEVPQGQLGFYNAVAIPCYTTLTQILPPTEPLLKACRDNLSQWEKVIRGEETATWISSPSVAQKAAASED

Structure (SMILES)	Ki [1] [nM]	other results
Cc1nc(C)c(CNc2nc(OCCCc3ccc4ccccc4n3)nc(Cl)c2C)s1	0.0082	Ratio Ki (Homo sapiens [2]): > 1000; Ratio Ki (Homo sapiens [3]): > 1000; concentration at 3.5 h [4]: 17 nM; concentration at 3.5 h [5]: 83 nM; concentration at 3.5 h [6]: 110 nM; Activity (Rattus norvegicus): Active; Ratio Ki (Homo sapiens [7]): > 1000; Ratio Ki [8]: > 1000; Ratio Ki (Homo sapiens [9]): > 1000; Ratio Ki (Homo sapiens [10]): > 1000; Ratio Ki (Homo sapiens [11]): > 1000; Ratio Ki (Homo sapiens [12]): > 1000; Ratio Ki (Homo sapiens [13]): > 1000
COc1nc(Cl)c(C)c(NCc2sc(C)nc2C)n1	8.5	–
Cc1nc(C)c(CNc2nc(OCCc3ccccn3)nc(Cl)c2C)s1	2	–
Cc1nc(C)c(CNc2nc(OCCO)nc(Cl)c2C)s1	12	–
Cc1c(Cl)nc(C2CC2)nc1N1CCNCC1	4600	–
CCCOc1nc(Cl)c(C)c(NCc2sc(C)nc2C)n1	5.1	–
Cc1nc(C)c(CNc2nc(OCCCc3nc4ccccc4s3)nc(Cl)c2C)s1	0.055	–
Cc1cc(CNc2nc(C3CC3)nc(Cl)c2C)on1	38	–
Cc1c(Cl)nc(C2CC2)nc1Cl	8700	Ratio Ki (Homo sapiens [2]): 1; Ratio Ki (Homo sapiens [3]): 1; Ratio Ki (Homo sapiens [7]): 1; Ratio Ki [8]: 1; Ratio Ki (Homo sapiens [9]): 1; Ratio Ki (Homo sapiens [10]): 1; Ratio Ki (Homo sapiens [11]): 1; Ratio Ki (Homo sapiens [12]): 1; Ratio Ki (Homo sapiens [13]): 1
Cc1c(Cl)nc(C2CC2)nc1NC1CCCC1	2800	–
COc1ncc(CNc2nc(C3CC3)nc(Cl)c2C)s1	10	–
Cc1nc(C)c(CNc2nc(OCCCc3cn4ccccc4n3)nc(Cl)c2C)s1	0.047	–
Cc1ccc(CNc2nc(C3CC3)nc(Cl)c2C)cn1	130	–
Cc1nc(C)c(CNc2nc(OCCCc3ccc4cccnc4n3)nc(Cl)c2C)s1	0.11	–
Cc1nc(CNc2nc(C3CC3)nc(Cl)c2C)cs1	18	–
CCCNc1nc(C2CC2)nc(Cl)c1C	880	Ratio Ki (Homo sapiens [2]): 25; Ratio Ki (Homo sapiens [3]): 25; Ratio Ki (Homo sapiens [7]): 25; Ratio Ki [8]: 100; Ratio Ki (Homo sapiens [9]): 25; Ratio Ki (Homo sapiens [10]): 1; Ratio Ki (Homo sapiens [11]): 1; Ratio Ki (Homo sapiens [12]): 25; Ratio Ki (Homo sapiens [13]): 25
Cc1nc(C)c(CNc2nc(OCCCc3nc4ccccc4[nH]3)nc(Cl)c2C)s1	0.02	–
Cc1c(N)nc(C2CC2)nc1Cl	2200	–
Cc1c(Cl)nc(C2CC2)nc1N1CCCCC1	2100	–
Cc1c(Cl)nc(C2CC2)nc1N1CCCC1	5300	–
Cc1c(Cl)nc(C2CC2)nc1NCc1ccccc1	1400	–
Cc1csc(CNc2nc(C3CC3)nc(Cl)c2C)n1	6800	–
Cc1nc(C)c(CNc2nc(OCCC3CCCCC3)nc(Cl)c2C)s1	400	–
Cc1c(Cl)nc(C2CC2)nc1NCc1cncs1	1000	–
Cc1c(Cl)nc(C2CC2)nc1NCc1cnn(C)c1	37	–
Cc1c(Cl)nc(C2CC2)nc1NCc1ccon1	810	–
Cc1nc(C)c(CNc2nc(OCCCc3cnc4ccccc4n3)nc(Cl)c2C)s1	0.37	–

Further molecules by falling Ki [1], results first:

Ki [1] [nM]	Structure (SMILES)	other results
3600	Cc1c(Cl)nc(C2CC2)nc1NC(C)C	–
1600	Cc1ncsc1CNc1nc(C2CC2)nc(Cl)c1C	–
1500	Cc1c(Cl)nc(C2CC2)nc1NCCc1cnn(C)c1	–
1300	Cc1nc2c(s1)CN(c1nc(C3CC3)nc(Cl)c1C)CC2	–
1200	CCNc1nc(C2CC2)nc(Cl)c1C	–
1000	Cc1c(Cl)nc(C2CC2)nc1NCc1cccnc1	–
890	Cc1c(Cl)nc(C2CC2)nc1NC(C)c1ccncc1 (racemic)	–
680	Cc1c(Cl)nc(C2CC2)nc1NCc1ccoc1	–
590	Cc1nc(C)c(CNc2nc(OCCC3CCCCN3)nc(Cl)c2C)s1 (centres undefined)	–
540	Cc1cc(CN(C)c2nc(C3CC3)nc(Cl)c2C)on1	–
220	Cc1c(Cl)nc(C2CC2)nc1N(C)Cc1cnn(C)c1	–
200	Cc1c(Cl)nc(C2CC2)nc1NCc1ccncc1	–
180	C=C(F)CNc1nc(C2CC2)nc(Cl)c1C	–
51	Cc1cc(CNc2nc(C3CC3)nc(Cl)c2C)no1	–
26	Cc1ncc(CNc2nc(C3CC3)nc(Cl)c2C)s1	–
9	Cc1nc(C)c(CNc2nc(OCCc3ccccc3)nc(Cl)c2C)s1	–
4.8	Cc1nc(C)c(CNc2nc(C3CC3)nc(Cl)c2C)s1	Ratio Ki (Homo sapiens [2]): > 1000; Ratio Ki (Homo sapiens [3]): 25; Ratio Ki (Homo sapiens [7]): > 1000; Ratio Ki [8]: > 1000; Ratio Ki (Homo sapiens [9]): > 1000; Ratio Ki (Homo sapiens [10]): 100; Ratio Ki (Homo sapiens [11]): 100; Ratio Ki (Homo sapiens [12]): > 1000; Ratio Ki (Homo sapiens [13]): > 1000

From ChEMBL document CHEMBL3621123, “Discovery and Optimization of a Series of Pyrimidine-Based Phosphodiesterase 10A (PDE10A) Inhibitors through Fragment Screening, Structure-Based Design, and Parallel Synthesis” (J Med Chem, 2015)
